Results: ChEMBL document CHEMBL2177000, “Pharmacokinetic optimization of class-selective histone deacetylase inhibitors and identification of associated candidate predictive biomarkers of hepatocellular carcinoma tumor response” (J Med Chem, 2012)

Experiments:
[1] = molecular target: T1, Protein deacetylase HDAC6 (Homo sapiens, UniProt Q9UBN7); test: Inhibition of HDAC6 using p53 (379 to 382 residues) based fluorogenic peptide substrate
T1 sequence (Q9UBN7 whole entry): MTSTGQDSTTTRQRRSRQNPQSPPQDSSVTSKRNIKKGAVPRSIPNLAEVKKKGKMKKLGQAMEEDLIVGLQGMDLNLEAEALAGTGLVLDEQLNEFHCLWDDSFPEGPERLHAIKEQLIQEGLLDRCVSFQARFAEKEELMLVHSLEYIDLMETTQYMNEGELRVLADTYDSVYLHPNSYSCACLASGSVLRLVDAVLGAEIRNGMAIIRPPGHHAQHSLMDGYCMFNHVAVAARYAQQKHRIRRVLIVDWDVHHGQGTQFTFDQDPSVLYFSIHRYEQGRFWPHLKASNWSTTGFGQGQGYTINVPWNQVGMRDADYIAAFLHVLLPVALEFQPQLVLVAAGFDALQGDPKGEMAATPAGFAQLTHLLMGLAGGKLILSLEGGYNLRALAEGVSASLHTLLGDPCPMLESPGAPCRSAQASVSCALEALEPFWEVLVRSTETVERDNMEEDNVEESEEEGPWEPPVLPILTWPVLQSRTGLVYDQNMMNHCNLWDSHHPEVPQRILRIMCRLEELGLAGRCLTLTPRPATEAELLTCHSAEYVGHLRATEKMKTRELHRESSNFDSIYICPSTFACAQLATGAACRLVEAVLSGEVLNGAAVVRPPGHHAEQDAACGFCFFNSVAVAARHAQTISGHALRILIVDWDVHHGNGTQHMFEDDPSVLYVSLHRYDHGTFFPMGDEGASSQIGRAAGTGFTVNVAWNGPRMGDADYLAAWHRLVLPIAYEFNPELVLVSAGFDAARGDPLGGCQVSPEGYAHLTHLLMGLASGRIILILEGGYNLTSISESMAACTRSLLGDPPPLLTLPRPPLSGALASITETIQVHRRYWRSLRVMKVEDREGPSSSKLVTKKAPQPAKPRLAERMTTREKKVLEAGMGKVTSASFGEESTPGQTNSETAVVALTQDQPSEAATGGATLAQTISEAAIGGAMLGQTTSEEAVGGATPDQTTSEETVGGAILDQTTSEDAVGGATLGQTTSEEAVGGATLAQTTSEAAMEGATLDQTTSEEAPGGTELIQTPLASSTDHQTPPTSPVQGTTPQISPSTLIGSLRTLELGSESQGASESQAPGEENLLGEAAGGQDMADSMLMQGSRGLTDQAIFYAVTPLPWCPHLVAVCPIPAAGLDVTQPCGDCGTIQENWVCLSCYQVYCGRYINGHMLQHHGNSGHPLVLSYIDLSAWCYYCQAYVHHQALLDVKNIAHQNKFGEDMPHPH

Histone deacetylase 5 = Histone deacetylase 5 (Homo sapiens, UniProt Q9UQL6); test: Inhibition of HDAC5 using p53 (379 to 382 residues) based fluorogenic peptide substrate
Histone deacetylase 1 = Histone deacetylase 1 (Homo sapiens, UniProt Q13547); test: Inhibition of HDAC1 using p53 (379 to 382 residues) based fluorogenic peptide substrate
Histone deacetylase 9 = Histone deacetylase 9 (Homo sapiens, UniProt Q9UKV0); test: Inhibition of HDAC9 using p53 (379 to 382 residues) based fluorogenic peptide substrate
Cytochrome P450 2C19 = Cytochrome P450 2C19 (Homo sapiens, UniProt P33261); test: Inhibition of CYP2C19 in human liver microsomes in presence of NADPH by LC-MS/MS method; type: ADME, Microsome
Histone deacetylase 4 = Histone deacetylase 4 (Homo sapiens, UniProt P56524); test: Inhibition of HDAC4 using p53 (379 to 382 residues) based fluorogenic peptide substrate
[2] = molecular target: T2, Polyamine deacetylase HDAC10 (Homo sapiens, UniProt Q969S8); test: Inhibition of HDAC10 using p53 (379 to 382 residues) based fluorogenic peptide substrate
T2 sequence (Q969S8 whole entry): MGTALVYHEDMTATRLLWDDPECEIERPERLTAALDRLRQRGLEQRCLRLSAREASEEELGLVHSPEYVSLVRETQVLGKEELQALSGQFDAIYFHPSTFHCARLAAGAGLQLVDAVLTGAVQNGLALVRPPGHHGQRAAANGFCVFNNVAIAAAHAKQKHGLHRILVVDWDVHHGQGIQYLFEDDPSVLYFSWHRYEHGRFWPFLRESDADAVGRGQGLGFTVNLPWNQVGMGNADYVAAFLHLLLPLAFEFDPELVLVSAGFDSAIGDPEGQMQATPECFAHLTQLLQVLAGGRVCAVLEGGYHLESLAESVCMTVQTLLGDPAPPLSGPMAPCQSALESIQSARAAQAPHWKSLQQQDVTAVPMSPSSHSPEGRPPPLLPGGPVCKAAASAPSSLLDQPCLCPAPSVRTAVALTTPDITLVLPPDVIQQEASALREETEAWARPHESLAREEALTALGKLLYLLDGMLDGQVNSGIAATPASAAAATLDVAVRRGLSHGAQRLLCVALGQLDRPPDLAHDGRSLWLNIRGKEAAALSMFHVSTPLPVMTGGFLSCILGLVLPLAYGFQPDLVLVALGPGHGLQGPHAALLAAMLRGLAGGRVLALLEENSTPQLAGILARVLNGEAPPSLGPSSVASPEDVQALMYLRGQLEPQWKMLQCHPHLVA

Cytochrome P450 1A2 = molecular target: T3, Cytochrome P450 1A2 (Homo sapiens, UniProt P05177); test: Inhibition of CYP1A2 in human liver microsomes in presence of NADPH by LC-MS/MS method; type: ADME, Microsome
T3 sequence (P05177 whole entry): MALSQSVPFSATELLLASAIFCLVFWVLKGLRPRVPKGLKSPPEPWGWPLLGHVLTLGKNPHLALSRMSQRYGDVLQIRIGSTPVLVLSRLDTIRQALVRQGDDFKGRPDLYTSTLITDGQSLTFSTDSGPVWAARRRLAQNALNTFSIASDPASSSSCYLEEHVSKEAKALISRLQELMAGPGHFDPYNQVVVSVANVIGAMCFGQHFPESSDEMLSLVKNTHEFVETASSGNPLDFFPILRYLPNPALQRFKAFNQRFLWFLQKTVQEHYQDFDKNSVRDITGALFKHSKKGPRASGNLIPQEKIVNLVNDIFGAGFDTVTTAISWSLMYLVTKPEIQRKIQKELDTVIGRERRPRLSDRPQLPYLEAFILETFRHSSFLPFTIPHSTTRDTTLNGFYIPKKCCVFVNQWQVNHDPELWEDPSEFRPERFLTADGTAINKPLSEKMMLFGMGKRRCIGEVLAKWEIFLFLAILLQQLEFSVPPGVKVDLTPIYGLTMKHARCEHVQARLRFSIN

[3] = AUC in BALB/C mouse at 10 mg/kg, po or 2 mg/kg, iv by LC-MS/MS method; type: ADME, organism-based, Plasma; conditions: BALB/C, plasma
Method in brief: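 Female-unspecified BALB/C nude mice (15−20 g, N = 16 per arm); iv bolus 2 mg/kg in 5% DMSO/40% PEG400/55% saline and/or oral gavage 10 mg/kg as 0.445% microcrystalline cellulose microsuspension. Blood sampled at nine (iv) or eight (po) time points into sodium heparin tubes; plasma by LC-MS/MS; noncompartmental analysis.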

Chain of Cytochrome P450 2C19 (P33261 whole entry, the tested form may be a part): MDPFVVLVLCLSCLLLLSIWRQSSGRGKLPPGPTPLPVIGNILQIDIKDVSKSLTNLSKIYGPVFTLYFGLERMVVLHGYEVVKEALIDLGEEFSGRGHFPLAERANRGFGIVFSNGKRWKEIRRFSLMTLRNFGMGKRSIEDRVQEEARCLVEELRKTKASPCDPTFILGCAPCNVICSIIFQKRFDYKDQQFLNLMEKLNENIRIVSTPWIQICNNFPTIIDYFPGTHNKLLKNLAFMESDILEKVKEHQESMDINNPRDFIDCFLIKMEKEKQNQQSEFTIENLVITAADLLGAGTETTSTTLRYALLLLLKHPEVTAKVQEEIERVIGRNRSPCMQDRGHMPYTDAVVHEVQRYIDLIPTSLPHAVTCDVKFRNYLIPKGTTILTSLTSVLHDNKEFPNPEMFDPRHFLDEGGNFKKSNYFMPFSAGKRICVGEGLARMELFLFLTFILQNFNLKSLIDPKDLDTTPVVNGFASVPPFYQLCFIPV
Chain of Histone deacetylase 5 (Q9UQL6 whole entry, the tested form may be a part): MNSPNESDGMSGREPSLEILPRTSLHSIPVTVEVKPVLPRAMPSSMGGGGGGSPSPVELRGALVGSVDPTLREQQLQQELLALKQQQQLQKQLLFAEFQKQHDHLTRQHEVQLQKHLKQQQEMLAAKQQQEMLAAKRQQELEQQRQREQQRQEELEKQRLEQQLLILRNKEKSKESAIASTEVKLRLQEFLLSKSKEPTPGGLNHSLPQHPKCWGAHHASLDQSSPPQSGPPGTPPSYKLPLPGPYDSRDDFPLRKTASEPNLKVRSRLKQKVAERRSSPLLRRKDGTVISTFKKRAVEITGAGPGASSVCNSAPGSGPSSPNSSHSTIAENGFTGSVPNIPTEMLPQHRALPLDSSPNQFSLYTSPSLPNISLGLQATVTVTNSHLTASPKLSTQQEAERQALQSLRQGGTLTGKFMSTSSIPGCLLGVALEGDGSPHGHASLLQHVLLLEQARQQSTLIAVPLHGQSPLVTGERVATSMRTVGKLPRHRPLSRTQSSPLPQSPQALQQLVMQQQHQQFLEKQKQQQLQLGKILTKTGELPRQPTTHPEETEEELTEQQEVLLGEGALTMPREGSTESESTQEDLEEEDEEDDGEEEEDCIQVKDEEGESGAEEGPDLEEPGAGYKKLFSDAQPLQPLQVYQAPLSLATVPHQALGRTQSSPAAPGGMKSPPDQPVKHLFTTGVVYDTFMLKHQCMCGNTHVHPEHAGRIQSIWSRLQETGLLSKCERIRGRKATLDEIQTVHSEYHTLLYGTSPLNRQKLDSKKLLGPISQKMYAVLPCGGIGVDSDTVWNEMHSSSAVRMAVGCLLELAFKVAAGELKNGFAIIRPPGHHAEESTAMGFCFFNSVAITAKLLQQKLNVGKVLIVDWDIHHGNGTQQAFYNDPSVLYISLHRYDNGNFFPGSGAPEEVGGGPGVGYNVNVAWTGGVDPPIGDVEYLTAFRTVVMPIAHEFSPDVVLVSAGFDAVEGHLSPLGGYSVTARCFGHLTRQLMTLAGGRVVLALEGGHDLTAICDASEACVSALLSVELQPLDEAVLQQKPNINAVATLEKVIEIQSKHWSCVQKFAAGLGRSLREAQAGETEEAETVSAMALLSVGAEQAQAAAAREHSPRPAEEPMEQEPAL
Chain of Histone deacetylase 1 (Q13547 whole entry, the tested form may be a part): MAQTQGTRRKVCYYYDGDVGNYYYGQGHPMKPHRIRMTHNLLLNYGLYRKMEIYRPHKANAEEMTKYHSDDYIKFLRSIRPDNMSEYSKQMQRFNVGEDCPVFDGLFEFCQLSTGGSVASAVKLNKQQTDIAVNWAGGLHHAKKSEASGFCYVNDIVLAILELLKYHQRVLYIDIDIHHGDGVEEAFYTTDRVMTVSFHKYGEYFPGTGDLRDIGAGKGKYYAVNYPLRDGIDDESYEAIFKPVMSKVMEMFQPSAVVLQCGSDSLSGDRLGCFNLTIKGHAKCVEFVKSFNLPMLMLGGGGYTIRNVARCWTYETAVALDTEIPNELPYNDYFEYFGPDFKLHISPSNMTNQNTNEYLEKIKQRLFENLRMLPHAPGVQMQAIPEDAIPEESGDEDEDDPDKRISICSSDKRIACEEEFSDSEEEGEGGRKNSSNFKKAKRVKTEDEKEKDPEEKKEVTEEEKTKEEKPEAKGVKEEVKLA
Chain of Histone deacetylase 9 (Q9UKV0 whole entry, the tested form may be a part): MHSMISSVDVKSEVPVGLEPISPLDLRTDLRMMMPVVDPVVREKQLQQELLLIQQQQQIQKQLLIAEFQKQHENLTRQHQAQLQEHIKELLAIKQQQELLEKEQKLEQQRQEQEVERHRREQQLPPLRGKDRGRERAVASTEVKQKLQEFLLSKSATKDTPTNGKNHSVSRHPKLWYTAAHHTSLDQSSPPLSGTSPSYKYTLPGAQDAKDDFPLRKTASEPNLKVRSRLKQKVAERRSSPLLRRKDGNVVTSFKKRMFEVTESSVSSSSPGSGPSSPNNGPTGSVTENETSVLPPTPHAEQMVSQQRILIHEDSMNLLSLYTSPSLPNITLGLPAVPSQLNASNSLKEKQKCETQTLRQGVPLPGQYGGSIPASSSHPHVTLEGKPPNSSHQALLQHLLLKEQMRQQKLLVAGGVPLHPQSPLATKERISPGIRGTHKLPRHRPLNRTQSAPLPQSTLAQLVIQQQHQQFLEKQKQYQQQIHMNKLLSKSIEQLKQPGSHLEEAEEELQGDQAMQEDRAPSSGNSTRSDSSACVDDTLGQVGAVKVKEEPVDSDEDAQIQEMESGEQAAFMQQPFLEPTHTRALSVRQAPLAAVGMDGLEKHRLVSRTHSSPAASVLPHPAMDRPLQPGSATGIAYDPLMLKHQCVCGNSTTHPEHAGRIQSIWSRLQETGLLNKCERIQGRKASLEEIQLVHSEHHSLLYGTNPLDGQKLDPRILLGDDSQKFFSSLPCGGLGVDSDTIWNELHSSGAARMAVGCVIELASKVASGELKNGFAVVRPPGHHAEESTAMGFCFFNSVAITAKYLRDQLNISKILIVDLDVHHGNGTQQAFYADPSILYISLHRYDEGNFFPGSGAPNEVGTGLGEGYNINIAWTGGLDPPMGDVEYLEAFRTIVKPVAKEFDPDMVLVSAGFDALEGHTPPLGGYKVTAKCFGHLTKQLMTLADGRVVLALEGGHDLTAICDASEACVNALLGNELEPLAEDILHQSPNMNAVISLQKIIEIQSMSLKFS
Chain of Histone deacetylase 4 (P56524 whole entry, the tested form may be a part): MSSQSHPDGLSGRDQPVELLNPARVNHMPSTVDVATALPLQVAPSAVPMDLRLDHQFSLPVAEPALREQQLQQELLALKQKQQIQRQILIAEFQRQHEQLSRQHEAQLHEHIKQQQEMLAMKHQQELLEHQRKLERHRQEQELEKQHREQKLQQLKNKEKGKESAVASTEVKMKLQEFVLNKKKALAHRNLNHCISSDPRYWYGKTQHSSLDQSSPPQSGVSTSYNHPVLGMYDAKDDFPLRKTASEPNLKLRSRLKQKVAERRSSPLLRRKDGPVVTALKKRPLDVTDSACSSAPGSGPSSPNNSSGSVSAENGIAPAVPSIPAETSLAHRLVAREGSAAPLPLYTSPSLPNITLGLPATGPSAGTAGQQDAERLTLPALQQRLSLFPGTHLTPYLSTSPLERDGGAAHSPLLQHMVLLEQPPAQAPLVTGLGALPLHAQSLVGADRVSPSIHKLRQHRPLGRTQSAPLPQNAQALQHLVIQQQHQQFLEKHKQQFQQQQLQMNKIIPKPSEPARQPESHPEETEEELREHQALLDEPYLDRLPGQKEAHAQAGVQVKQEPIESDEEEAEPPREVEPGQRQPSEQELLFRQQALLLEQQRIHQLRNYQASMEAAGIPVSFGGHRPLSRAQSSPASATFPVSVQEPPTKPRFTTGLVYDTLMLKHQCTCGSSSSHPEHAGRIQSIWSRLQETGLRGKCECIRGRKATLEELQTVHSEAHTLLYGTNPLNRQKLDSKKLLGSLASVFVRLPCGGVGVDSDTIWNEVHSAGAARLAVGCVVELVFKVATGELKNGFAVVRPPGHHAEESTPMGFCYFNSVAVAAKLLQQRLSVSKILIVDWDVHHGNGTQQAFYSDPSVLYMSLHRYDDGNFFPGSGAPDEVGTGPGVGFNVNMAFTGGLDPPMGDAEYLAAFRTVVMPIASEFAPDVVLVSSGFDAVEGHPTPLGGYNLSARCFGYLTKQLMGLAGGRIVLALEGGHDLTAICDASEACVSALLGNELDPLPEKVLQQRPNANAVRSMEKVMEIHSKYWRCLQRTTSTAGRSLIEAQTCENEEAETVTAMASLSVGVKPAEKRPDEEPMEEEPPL

IC50 [1] [µM] | IC50 (Histone deacetylase 5) [µM] | IC50 (Histone deacetylase 1) [µM] | IC50 (Histone deacetylase 9) [µM] | IC50 (Cytochrome P450 2C19) [µM] | IC50 (Histone deacetylase 4) [µM] | IC50 [2] [µM] | IC50 (Cytochrome P450 1A2) [µM] | AUC [3] [ng·h/mL] | Compound
> 30 | 3.5 | 0.06 | 16 | 43 | 13 | 3.4 | 42 | – | CN1C[C@H](C(=O)Nc2ccc(Cl)cc2)[C@@H](c2ccc(/C=C/C(=O)Nc3ccccc3N)cc2)C1
> 30 | 1.1 | 0.14 | 13 | 43 | 36 | 1.6 | 50 | 2540 | CN1C[C@@H](C(=O)Nc2ccc(Cl)cc2)[C@H](c2ccc(/C=C/C(=O)Nc3ccccc3N)cc2)C1
> 30 | 5.3 | 0.1 | 43 | 21 | 46 | 5 | 28 | 3570 | CN1C[C@H](C(=O)Nc2ccc(Cl)cc2)[C@@H](c2ccc(/C=C/C(=O)Nc3ccccc3N)cc2F)C1 (racemic)
